Data on 167 variants can be found in the RNAGym collection of RNA variant scans (doi:10.1126/science.aae0568).

Fewer inactive variants are shown than the library holds. Bounds are passed on as bounds.

The chains are these.
B1: tRNA (parent)
chain: GUUCCGUUGGCGUAAUGGUAACGCGUCUCCCUCCUAAGGAGAAGACUGCGGGUUCGAGUCCCGUACGGAACG

Variants of B1 are the subject of the data set. Description: yeast fitness relative to wild type (ratio to wild type); higher = fitter; tRNA-Arg(CCU), competitive growth, 37 C, YPD. The gist of the method: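 Variants of the tRNA-Arg(CCU) gene, chemically synthesised with a 3% per-site mutation rate at 69 sites, were placed at the native genomic locus in Saccharomyces cerevisiae. The pooled strains were competed in YPD at 37°C for 24 hours in six parallel replicates. Gene amplicons from the start population and from each end population were read by 100-nucleotide paired-end sequencing. Darwinian fitness relative to wild type came from changes in genotype frequencies; genotypes needed ≥ 100 starting reads, and estimates < 0.5 were set to 0.5.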
As to G6A A14C C24U G50A A57U A70U, the yeast fitness turned out to be 0.745.
Then G9C A57U C60A, with 0.727.
As for U19G G25A G39A, the figure is 0.597.
Then G9A C11A G38C G58A C60G, with no more than 0.5; and U19G G51C, with 0.537; and A14G A43C C66G A69U, with no more than 0.5.
Regarding C27A A36U, the yeast fitness was determined as 0.802.
Then U13A A37G G41C, with no more than 0.5; and C4A A57G C62G C66G, with no more than 0.5; and A21C C22A A45U G67A, with no more than 0.5.
Then U8C C24G, with 0.576.
Take A36U A37C A70G: the yeast fitness is no more than 0.5.
For the variant C5U A20U C60A, the yeast fitness was no more than 0.5.
As for C4G U16G, the figure is 0.831; as for A15C G38A, 0.581.
Then U3A U16C A20C A45G, with no more than 0.5; and G6C C24A C34U C49G G52C C55U C62G, with no more than 0.5; and C5A A14U G52A, with 0.603.
For the variant C5G C31U A36C G38A G56A A70U, the yeast fitness is no more than 0.5.
As for A15G A40U A45G, the figure is 0.585; as for A14U U26C C49A, no more than 0.5.
G17C G23C C33G G50A G68A: the yeast fitness is no more than 0.5.
Then C49G G50C, with 0.613; and A20G C34A A36G C66U, with no more than 0.5.
Regarding G17A G48A A57G, the yeast fitness was no more than 0.5.
As for U26C G51C, the yeast fitness stood at 0.663.
With U7A C30U G50C, the yeast fitness was no more than 0.5.
As for C4U U35A G44C, the figure is 0.58.
C4A C11U A14G A40G G50C: the yeast fitness is no more than 0.5.
Then C5G U28A A57C C66G, with no more than 0.5; and C31U A40G A70U, with 0.55; and G17C U59G, with 0.674.
Regarding A14C C33A A37U C62G, the yeast fitness is no more than 0.5.
As for G10A A21G G67C, the figure is 0.617.
U8A G18C U19C A20C A36G U64A G67C: the yeast fitness was no more than 0.5.
In the case of C5U C11A A69U, the yeast fitness was no more than 0.5.
For the variant U32A A45C G48A, the yeast fitness is 0.509.
Then C31U A40G G63A A70U, with no more than 0.5.
On to G25A G58A, for which the yeast fitness is 0.872.
As for C11A U19A A42U A45C U47C C55U A69C, the figure is no more than 0.5; as for G23A G38A C55U, no more than 0.5; as for C5G A20G C22G C29G G63A, no more than 0.5.
On to U8A C29G A65G C66G, for which the yeast fitness was determined as 0.57.
As for C29A A42C, the figure is 0.662; as for U3C G18A U53A U54G A70G, no more than 0.5.
As for G23C C55G G67A, the figure is 0.526; as for G10A A14C C22U, no more than 0.5; as for C27G C31G C61G A69U, 0.55.
With G48C A69C, the yeast fitness worked out at 1.05.
As for U19C C27G A65U G68U, the yeast fitness is no more than 0.5.
Then C4U G23A C33G C49A U54G A65G, with no more than 0.5.
In the case of U2G C4G A21C A69C, the yeast fitness is no more than 0.5.
As for C49G G67C, the figure is 0.84; as for C5G U47C A65C, 0.558; as for C11G A15U C24G A40G A42U, no more than 0.5.
Regarding G9A C27A C49U C60U C62A A65G, the yeast fitness was no more than 0.5.
As to A21G C49U C62A, the yeast fitness is 0.602.
For the variant C4A U64G, the yeast fitness is 0.641.
As for A21C C34U C49U G63A A69U, the yeast fitness is no more than 0.5.
In the case of U13G A70G, the yeast fitness is 0.831.
For the variant U2G C31U A70U, the yeast fitness amounted to 0.772.
Then U13A U32A A37U G41A, with no more than 0.5; and G6A G44C, with 0.799; and C27A G56C C62A A65C, with 0.611.
As to U16A C31A A65C, the yeast fitness was no more than 0.5.
With U8G G52A A70U, the yeast fitness was no more than 0.5.
As for C5U G39A C55U, the figure is 0.614.
Then A21G A45C C66U, with 0.555; and U19G U47C, with 0.972; and A37C C62U, with 0.913.
As for C31G G63C, the figure is 0.614; as for U2C G63C G68C, 0.572; as for U3A C60A C61U A69U, 0.597.
As for U2C C11G C27U C46G, the yeast fitness amounted to 0.606.
As for C24U U26G C61G, the figure is no more than 0.5; as for U2G U19C G48C G52C C62G, no more than 0.5; as for U3C A21G C27A A36U A40G, no more than 0.5.
Turning to U7G A14G C22U G38A, the yeast fitness stood at 0.534.
Then C29G G58C A65C, with no more than 0.5.
C5U C49U G67C: the yeast fitness was 0.608.
Take G48A G50U U54G A70U: the yeast fitness is no more than 0.5.
Then U16G A37C C66A, with no more than 0.5; and C24A U59G C62U A70G, with 0.54.
Then A15C G51C, with 0.504; and G41A A57G, with 0.828; and C22A G25C G63A, with 0.622.
Then G9A A15U A20G, with 0.503.
Regarding A14G G63C, the yeast fitness was found to be 0.78.
U13A A40U G52U C55G: the yeast fitness was no more than 0.5.
Then A14G C31G A69C, with 0.652; and C29G A43G, with 0.785; and U8A A14U, with 0.534.
For C46U C49A, the yeast fitness worked out at 0.858.
Then G12C G18C C55U C60G, with no more than 0.5; and C22U U32C A65C, with 0.701.
Then G12C U26C A43C, with 0.741; and U16C A36G, with 1.03.
Take G9C C22G A57C: the yeast fitness was no more than 0.5.
Then U28C C29G C49U, with no more than 0.5.
As for C5U C11G C24G, the figure is no more than 0.5; as for C5U G17C C30G, no more than 0.5; as for G52C C55A, no more than 0.5.
As for A14U C33A, the figure is 0.629; as for G9A A45C U64C A65C, 0.648.
Take C34G A37C G58C: the yeast fitness is no more than 0.5.
With G12C A14U C61G U64C, the yeast fitness is no more than 0.5.
On to C30U U47A A57G G67C, for which the yeast fitness is no more than 0.5.
For A43G C61G C62U, the yeast fitness was no more than 0.5.
As for C24A A42G G48C, the figure is no more than 0.5; as for C33G A40G G58A C66G, no more than 0.5.
Take C22A G67A: the yeast fitness was found to be 0.888.
Take C49U A69U A70G: the yeast fitness is 0.687.
For C4U U26G C29U U47C A65U, the yeast fitness was no more than 0.5.
With A21G G38C G68C, the yeast fitness is no more than 0.5.
Turning to A14G C22A A57U, the yeast fitness is no more than 0.5.
Consider U32C C49U, for which the yeast fitness turned out to be 0.971.
For the variant C4G A14C G25C, the yeast fitness came out at 0.8.
As to U35G C49G A65C, the yeast fitness was no more than 0.5.
In the case of C5G A20G C31A, the yeast fitness was no more than 0.5.
On to C4U C29U, for which the yeast fitness is 1.
For the variant C22G C24G G50A A70U, the yeast fitness was no more than 0.5.
Then G9C A40U C46U, with 0.511; and C24U A37C A40G U54A, with no more than 0.5.
Then C11G G18A C24U, with 0.542; and C5G U7C A45U C55G, with no more than 0.5.
Then C5U C34A G50C, with no more than 0.5; and C31G G51A U59A, with no more than 0.5; and G23C A37U G41A G63A, with 0.558.
On to A15C C27U G39C C49G A69C, for which the yeast fitness is no more than 0.5.
On to G6C A37U, for which the yeast fitness worked out at 0.677.
As for G25C C34G G39U U47G, the yeast fitness is no more than 0.5.
U3G G25A C27G G50C: the yeast fitness was 0.537.
Consider U8G C30G C31U G39A, for which the yeast fitness is 0.507.
On to G6C C22A C46A C61G A69G, for which the yeast fitness was no more than 0.5.
Turning to G10A G17C C30G C33G C61A A69U A70G, the yeast fitness is no more than 0.5.
In the case of C27G A36G A69U, the yeast fitness was 0.641.
For U2A U28G A40C G67C, the yeast fitness stood at 0.639.
Turning to C5G U7A A20C, the yeast fitness is 0.694.
For the variant C4A G39A G52C C55G, the yeast fitness was no more than 0.5.
As for U32A G39A U54A C66A, the figure is no more than 0.5; as for U7C C33G A37U A40C A69U, 0.533.
Then G9A A14C C27U C46U G52C, with 0.53; and U2A A45C, with 0.933; and C22G C55A, with 0.712.
As for G6A G18U C24A U32A G38A A43G A45U G52A, the figure is 0.641; as for A20U C22U C34A U64C, no more than 0.5.
With C4A C27G, the yeast fitness amounted to 0.674.
Turning to C4G C55A C60A, the yeast fitness was no more than 0.5.
As for A36C C61A, the figure is 0.523; as for U7G C27U C33U G50C U53A A57U A65U, no more than 0.5; as for C5G A21G C27G C34G A43C C46G A70G, 0.561.
As for C27A G44C U59A, the yeast fitness was no more than 0.5.
As for A14G C49U, the figure is 0.908.
As for C24U C31G G50A U64C, the figure is no more than 0.5.
Then C30U A37C, with 0.729; and U2A C46G, with 0.829; and A20G G39C G48A, with 0.924.
In the case of C11G C66G G68C, the yeast fitness is no more than 0.5.
Then C62A, with 0.72; and G6C C66A, with 0.927.
As for C11G C34A A36U C60A, the figure is no more than 0.5.
With C5G C27G A65C A70C, the yeast fitness worked out at 0.552.
Then A20U A36G, with 0.766; and U19A G44C G67C, with 0.639; and A21G C22U C24G G25C U32A C34U G39C A45G, with no more than 0.5.
Then A20C C60G, with 0.591; and C27U G68A, with 0.822.
